The text below walks through data of ChEMBL document CHEMBL4014335, “Activation of Phenyl 4-(2-Oxo-3-alkylimidazolidin-1-yl)benzenesulfonates Prodrugs by CYP1A1 as New Antimitotics Targeting Breast Cancer Cells” (J Med Chem, 2017).

In series [1] the test system is Chorioallantoic membrane. Description: Toxicity in chicken chorioallantoic membrane implanted with CYP1A1 transfected human HT1080 cells at 1 ug/egg, iv administered on day 11 post implantation measured on day 17. Format: organism-based, Gallus gallus. The settings on record: in vivo. Summed up: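 Fertilized chicken eggs bearing CYP1A1-transfected HT-1080 tumors on the CAM. On day 11, drug (40 mM DMSO stock) diluted in cremophor/EtOH/PBS 6.25/6.25/87.5, final DMSO < 0.5%. Given iv in 100 µL to 10–12 eggs per group. Embryos killed on day 17, tumor wet weight recorded, deaths and toxicity signs scored. Two independent experiments, 20–24 eggs in total.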

Series [2] deals with MDA-MB-231. Description: Cell cycle arrest in human MDA-MB-231 cells assessed as accumulation at G0/G1 phase at 50 nM after 24 hrs by DAPI-staining based FACS analysis (reference value: 70.7%). Format: functional. A general note: In flow cytometry, cells or beads pass a laser one at a time.
Series [3] has as its system MDA-MB-231. In words: Cell cycle arrest in human MDA-MB-231 cells assessed as accumulation at G2/M phase at 8 nM after 24 hrs by DAPI-staining based FACS analysis (reference value: 15.5%). Format: functional.

Each structure is given as a SMILES string.

In the case of `CCCCN1CCN(c2ccc(S(=O)(=O)Oc3cc(OC)c(OC)c(OC)c3)cc2)C1=O`, the Activity result in series [1] is “Non-Toxic”; in series [2] it was 73%.
As to `COc1cc(OS(=O)(=O)c2ccc(N3CCNC3=O)cc2)cc(OC)c1OC`, the Activity in series [3] was found to be 76.6%.
